Our source for the yeast fitness values is the RNAGym collection of RNA variant scans (doi:10.1126/science.aae0568).

Sequences and labels used below:
B1: tRNA (parent)
chain: GUUCCGUUGGCGUAAUGGUAACGCGUCUCCCUCCUAAGGAGAAGACUGCGGGUUCGAGUCCCGUACGGAACG

Fewer inactive variants are shown than the library holds.

Variants of B1 are the subject of this data set. As to the kind of experiment: yeast fitness relative to wild type (ratio to wild type); higher = fitter; tRNA-Arg(CCU), competitive growth, 37 C, YPD. The procedure, abridged: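 A pool of Saccharomyces cerevisiae strains, each with a tRNA-Arg(CCU) gene variant at the native genomic locus, was competed in YPD at 37°C for 24 hours across six parallel replicates. The variants had been chemically synthesised at a 3% per-site mutation rate over 69 sites, and gene amplicons before and after competition were read by 100-nucleotide paired-end sequencing. Darwinian fitness relative to wild type rested on changes in genotype frequencies. Genotypes required ≥ 100 starting reads, and estimates < 0.5 were set to 0.5.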
A15C U16A: the yeast fitness stood at 0.628. A15C U16C: the yeast fitness is 0.678.

Take A15C A45G: the yeast fitness is 0.583.

With A15C A45C, the yeast fitness is 0.587. Regarding A15C C29U A69C, the yeast fitness is no more than 0.5.

Take A14U G18C C29U A37U: the yeast fitness was no more than 0.5. Turning to A15C A36U A37G A65C, the yeast fitness is no more than 0.5. Take A14U C49A A57G: the yeast fitness turned out to be 0.542. Turning to A15C C49A G67C, the yeast fitness was no more than 0.5. With A14U C30A C66U, the yeast fitness was 0.547. In the case of A14U G25A C61U, the yeast fitness was 0.649.

For A14U C29U C55U A69G, the yeast fitness is no more than 0.5. With A14U C24G U26G the figure was no more than 0.5; with A14U C30U C62G A65G G68C, no more than 0.5. Turning to A15C G58A C61G C62G, the yeast fitness was no more than 0.5. For the variant A15C G17A A42U, the yeast fitness is no more than 0.5.

Regarding A15C U19A A21G C22G C30U C55G, the yeast fitness is no more than 0.5. The result for A15C G25A reads 1.02; that for A14U U64C, 0.71; that for A15C G17A C22U G23C G51A A69C, 0.567. For A15C G17A G18A A36C C55U C66A, the yeast fitness came to 0.529. With A15C U16C A37C G50A U53A C61U the figure was 0.58; with A15C G17A G18A A36C C55U, no more than 0.5. In the case of A15C C61U A69U, the yeast fitness was 0.571.

On to A14U G23C A70C, for which the yeast fitness came out at 0.586. On to A15C A43U A65G, for which the yeast fitness was found to be 0.583. The result for A15C C31U G63A reads no more than 0.5; that for A15C G39A C62U, 0.553. As to A14U C34A C46U, the yeast fitness is no more than 0.5. Consider A15C G17A A57G A65G, for which the yeast fitness is no more than 0.5.

Regarding A14U G25A A42G C66G, the yeast fitness came to 0.767. As to A14U G17C U53G, the yeast fitness stood at 0.603. For the variant A15C C66U, the yeast fitness was 0.605. For the variant A14U C27G A37U, the yeast fitness is no more than 0.5. The result for A15C G18A reads 0.74; that for A15C C27U A42C, no more than 0.5; that for A14U C30U G58C C60A, no more than 0.5. The result for A14U G41A reads 0.674; that for A15C G17A C22U G23C G51A, 0.565. For A15C G17C G50A A69U, the yeast fitness was no more than 0.5. With A15C A43C G48C the figure was 0.544; with A15C C24G C34U A43G, no more than 0.5; with A15C A21G C22U U47C, no more than 0.5. With A15C G17C C31A G44C the figure was no more than 0.5. Take A15C A36U C49U A65C: the yeast fitness was no more than 0.5. With A14U U35C A37U the figure was no more than 0.5. For the variant A15C A43U C46A, the yeast fitness is 0.502. The result for A14U C34G C61G reads no more than 0.5; that for A15C A21G, 0.58; that for A15C A37U, 0.624. With A15C C24G A69U the figure was 0.533.

With A14U U19C A65U, the yeast fitness was no more than 0.5. The result for A14U G17A G23C C29U C34G A45C U54G G56A reads no more than 0.5; that for A15C C55U A65G, no more than 0.5; that for A14U C55A U59G A65C, 0.561. A15C G68C: the yeast fitness is 0.633. With A15C G68U the figure was 0.735; with A15C A65G, 0.829.

Take A15C C49G C55G: the yeast fitness was determined as 0.668.

With A15C C33A, the yeast fitness was 0.578.

For the variant A15C A20C C33U C34U C61G, the yeast fitness was no more than 0.5.

As for A14U C55G, the yeast fitness was 0.578. With A14U C55A the figure was 0.575; with A15C A20C A21U C30U A40U, no more than 0.5; with A14U G44C G51A A70U, 0.596. With A15C U19A G48A C62G U64C the figure was no more than 0.5; with A15C G38A U54A A57U, no more than 0.5. Turning to A14U U26A C33A G63A, the yeast fitness was no more than 0.5. The result for A15C C33U C49U reads no more than 0.5.

As to A14U C46U, the yeast fitness was determined as 0.664. Regarding A14U C46A, the yeast fitness turned out to be 0.599. The result for A14U C24G G41A G44A U53A A57G C66U reads 0.529; that for A15C U59A A69C, no more than 0.5.

As to A14U G25A C60G C66G, the yeast fitness is no more than 0.5.

Consider A14U U19A G23A A43C A57G U64G, for which the yeast fitness is no more than 0.5. Regarding A15C A40G U53C, the yeast fitness was no more than 0.5. For A14U G17A C22U C62A, the yeast fitness was no more than 0.5. With A15C C33U U47G C49U G52C the figure was no more than 0.5; with A15C U16C A43C, no more than 0.5.

For the variant A14U G18C C34U, the yeast fitness is no more than 0.5. With A15C G48A A57G the figure was 0.536; with A14U C30A A65C, no more than 0.5; with A15C U19C A65C, 0.628. With A15C A69G, the yeast fitness worked out at 0.877. The result for A15C C27A G58A A70U reads 0.525; that for A15C U35A G50C A65C, 0.603. The result for A15C C31G G58A U59A A65U reads no more than 0.5. For A15C C29U G39C A42U G50U G51C A65U, the yeast fitness came to 0.527. Take A14U C27G A36G G52C C61A: the yeast fitness was no more than 0.5. As to A15C C46U G50A, the yeast fitness is 0.711. With A15C G48A the figure was 0.946. For A15C G48C C61A, the yeast fitness is no more than 0.5. As to A14U C27U C55G G68A, the yeast fitness is no more than 0.5.

For the variant A15C A21U G23A, the yeast fitness is no more than 0.5. The result for A14U C29U C30A A45C reads no more than 0.5.

With A15C C30A A57G, the yeast fitness is no more than 0.5. With A15C C30U C33G the figure was no more than 0.5; with A15C U19C C62A, 0.536; with A14U C46A C66U, no more than 0.5. On to A14U C27A C33U U47C C49U G51A, for which the yeast fitness is no more than 0.5. With A15C C22G A43C the figure was no more than 0.5; with A15C G56A C61U C66U, no more than 0.5. The result for A14U C27G reads 0.611; that for A14U G18C, 0.583.

Turning to A15C C29A G41A A43C, the yeast fitness is no more than 0.5. The result for A15C A36G G39C C55U C66U reads no more than 0.5.

In the case of A14U G17A C29G C34U U35A G38C C55G A69G A70C, the yeast fitness was found to be 0.511. Regarding A15C A21C C34U A37U, the yeast fitness is no more than 0.5. The result for A15C U16C A36U A65C reads no more than 0.5; that for A14U C27G G52A C60U, no more than 0.5. In the case of A14U U19A, the yeast fitness came out at 0.709.

On to A15C U16C C34G C46A C61U C66G, for which the yeast fitness was no more than 0.5. The result for A15C C22A A42C C46A A65U reads no more than 0.5; that for A15C U47A G52A, 0.576. The result for A14U G25C G39C U54G A65U reads no more than 0.5.

For the variant A15C C29G G44C A45U U47A, the yeast fitness is no more than 0.5.

As to A14U U28A G41C A42U G52A A70C, the yeast fitness was no more than 0.5. The result for A14U C29U A37U G50A reads no more than 0.5.

Turning to A15C G17A C22U G23C G51A A70U, the yeast fitness came out at 0.596. For the variant A14U C49A, the yeast fitness came to 0.543.

As for A14U C34G C61G A70C, the yeast fitness was no more than 0.5. The result for A14U C29U reads 0.64; that for A14U C29G, 0.692.

Consider A15C C22U G38A C55G, for which the yeast fitness is no more than 0.5. With A14U C30U C60A C66U, the yeast fitness amounted to 0.618.

A14U C29U U32G A57U: the yeast fitness was no more than 0.5. With A14U C27U A69G the figure was no more than 0.5. Consider A14U U16G U19A G56A G67A, for which the yeast fitness was no more than 0.5. Regarding A14U G39C C55G C62A, the yeast fitness was no more than 0.5. The result for A14U G17A C31U C61A G68C reads no more than 0.5; that for A14U U35C U53G C66G, no more than 0.5; that for A14U G23A U32C, no more than 0.5. With A15C C30U G67A the figure was no more than 0.5; with A15C C31A C34A, no more than 0.5. With A14U U16A A65U the figure was 0.626; with A14U G18C A70G, 0.715; with A15C C46U A69U, 0.814. For the variant A15C U35C A42G G67U, the yeast fitness is no more than 0.5. With A14U U35C C55G C61G C66U, the yeast fitness is no more than 0.5. Regarding A14U C31G G38A C66U, the yeast fitness is no more than 0.5.

A14U C30A C46U C62A: the yeast fitness is no more than 0.5. With A14U G23C C55A the figure was 0.559; with A15C U19C C31G G56C C66U, no more than 0.5; with A14U C46A G51C A57U U64G, 0.584. The result for A15C C46U A57G C66A reads no more than 0.5; that for A15C G56C U59C, no more than 0.5; that for A14U G17A A45U G58C, no more than 0.5. With A15C U35G the figure was 0.621; with A14U U26A C55G A65C, no more than 0.5; with A15C A36C G38C G52A, no more than 0.5. For the variant A15C C62A, the yeast fitness was 0.665. As for A15C C62U, the yeast fitness worked out at 0.755.

Take A15C A36G U47C C55A A69U: the yeast fitness came to 0.538. With A15C U16C A43U A70G the figure was 0.532; with A14U U54C C62U, no more than 0.5; with A15C C27U C31A C55U G68A, no more than 0.5. The result for A15C C31U U32C reads 0.5; that for A15C C30G U32C C34U C66U A70C, no more than 0.5.

As to A14U C24G G41A G44A U53A G63A C66U, the yeast fitness was no more than 0.5. With A14U C46G G63A the figure was 0.53; with A15C G18A C24A C34U C46G, no more than 0.5; with A14U G25A C62A G63A A70G, no more than 0.5. The result for A15C U35G A57G C66G reads 0.56; that for A14U G17C C24A C30G A57G, no more than 0.5. The result for A14U C31U C55U G68A reads 0.618; that for A15C U19A C30U A37C G41A, no more than 0.5. Regarding A15C A36G, the yeast fitness was 0.888.
